These results are taken from ChEMBL document CHEMBL2384996 (J Med Chem, 2013).

Activity calls are given as the source filed them. No cut-off for these calls is given here.

The nature of series [1]: Antagonist activity at Gloeobacter violaceus ligand-gated ion channel expressed in Xenopus oocytes assessed as inhibition of MES buffer pH 5.5 -induced currents after 30 secs by voltage clamp technique. The settings on record: Oocyte. The class given is cell-based. A digest of the protocol: (§1)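 GLIC expressed in Xenopus oocytes, two-electrode voltage clamp. Current elicited by pH 5.5 MES buffer (100 mM NaCl, 3 mM KCl, 1 mM CaCl2, 1 mM MgCl2, 10 mM MES) for 30 sec to steady state. Compound then co-applied for 30 sec in the same pH 5.5 buffer, followed by washout with buffer alone. Oocytes held in Barth's medium after injection.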

In series [2] the test system is Oocyte. In words: Inhibition of Gloeobacter violaceus ligand-gated ion channel expressed in Xenopus laevis oocytes assessed as inhibition of MES buffer pH 5.5 -induced currents at 1 mM after 30 secs by voltage clamp technique. The class given is cell-based. A digest of the protocol:
as §1

Series [3] is described as follows: Dissociation constant, pKa of the compound. The class given is physicochemical.
For series [4], the system named is Oocyte. In words: Inhibition of Gloeobacter violaceus ligand-gated ion channel expressed in Xenopus laevis oocytes assessed as inhibition of buffer at pH 4 -induced currents at 100 uM after 30 secs by voltage clamp technique. The class given is cell-based.
Series [5] can be described thus: Inhibition of Gloeobacter violaceus ligand-gated ion channel R105A mutant. The procedure, abridged: (§2)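 Alanine point mutants of GLIC expressed in Xenopus oocytes, voltage clamp. Compound co-applied with pH 5.5 buffer (100 mM NaCl, 3 mM KCl, 1 mM CaCl2, 1 mM MgCl2, 10 mM MES). Concentration-inhibition curves used for IC50; single-point inhibition taken at 100 μM, or at up to 1 mM. Mean ± sd, n ≥ 3 cells.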

The subject of series [6] is Gloeobacter violaceus. In words: Inhibition of Gloeobacter violaceus ligand-gated ion channel R133A mutant at 1 mM. The procedure, abridged: as §2
The test system of series [7] is Oocyte. In words: Inhibition of Gloeobacter violaceus ligand-gated ion channel expressed in Xenopus laevis oocytes assessed as inhibition of MES buffer-induced currents at 1 mM at pH 5.5 measured after wash-out by voltage clamp technique. The class given is cell-based.
Series [8] has as its system Gloeobacter violaceus. The series is described as follows: Inhibition of Gloeobacter violaceus ligand-gated ion channel E181A mutant at 100 uM. A digest of the protocol:
as §2

Series [9] concerns Oocyte. The series is described as follows: Selectivity ratio of IC50 for Gloeobacter violaceus ligand-gated ion channel R105A mutant to IC50 for wild-type Gloeobacter violaceus ligand-gated ion channel expressed in Xenopus oocytes. The class given is cell-based.
Series [10] can be described thus: Inhibition of Gloeobacter violaceus ligand-gated ion channel E181A mutant. The procedure, abridged:
as §2

Series [11] in a line: Inhibition of Gloeobacter violaceus ligand-gated ion channel R77A mutant. The procedure, abridged: as §2
In series [12] the test system is Gloeobacter violaceus. In words: Inhibition of Gloeobacter violaceus ligand-gated ion channel R105A mutant at 100 uM. A digest of the protocol: as §2
Series [13] deals with Gloeobacter violaceus. In words: Inhibition of Gloeobacter violaceus ligand-gated ion channel E177A mutant at 100 uM. A digest of the protocol:
as §2

Series [14] is described as follows: Inhibition of Gloeobacter violaceus ligand-gated ion channel E177A mutant. A digest of the protocol:
as §2

Series [15] concerns Oocyte. In words: Selectivity ratio of IC50 for Gloeobacter violaceus ligand-gated ion channel E177A mutant to IC50 for wild-type Gloeobacter violaceus ligand-gated ion channel expressed in Xenopus oocytes. The format is cell-based.
The test system of series [16] is Oocyte. In words: Selectivity ratio of IC50 for Gloeobacter violaceus ligand-gated ion channel R77A mutant to IC50 for wild-type Gloeobacter violaceus ligand-gated ion channel expressed in Xenopus oocytes. The format is cell-based.
Series [17] deals with Gloeobacter violaceus. In words: Inhibition of Gloeobacter violaceus ligand-gated ion channel R77A mutant at 100 uM. A digest of the protocol:
as §2

For series [18], the system named is Oocyte. In words: Inhibition of Gloeobacter violaceus ligand-gated ion channel expressed in Xenopus laevis oocytes assessed as inhibition of MES buffer pH 5.5 -induced currents at 100 uM after 30 secs by voltage clamp technique. The format is cell-based. A digest of the protocol:
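GLIC-expressing oocytes kept in Barth's medium (88 mM NaCl, 1 mM KCl, 2.4 mM NaHCO3, 15 mM HEPES, 0.3 mM NaNO3, 0.7 mM CaCl2). Each cell was first given pH 5.5 buffer (100 mM NaCl, 3 mM KCl, 1 mM CaCl2, 1 mM MgCl2, 10 mM MES) for 30 sec. Compound was then co-applied in the same buffer for 30 sec, followed by washout. Mean ± sd, n ≥ 3 cells.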

Series [19] relates to Oocyte. In words: Inhibition of Gloeobacter violaceus ligand-gated ion channel expressed in Xenopus laevis oocytes assessed as inhibition of MES buffer pH 5.5 -induced currents at 300 uM after 30 secs by voltage clamp technique. The class given is cell-based. A digest of the protocol: as §1

Regarding `COc1ccc(/C=C/C(=O)O)cc1O` [ISOFERULIC ACID], the 50% inhibitory concentration (IC50) in series [1] stood at 13.5 µM. For the same compound, the inhibition in [2] amounted to 98.5%.

Consider `O=C(O)COc1ccccc1`, for which the pKa in [3] is 3.2. Moreover, the IC50 in [1] came to 53.3 µM. Further, in series [2], the inhibition was 98.5%.

`O=C(O)C(=C/C=C/c1ccccc1)C(=O)O`: the pKa in series [3] came to 3.45. In addition, the half-maximal inhibitory concentration (IC50) in series [1] turned out to be 83.5 µM. For the same compound, the inhibition in [2] came to 92.2%.

Consider `OC/C=C/c1ccc(O)c(O)c1`, for which, in series [1], the IC50 stood at 73.9 µM. Besides, the inhibition in series [2] stood at 95.2%.

Turning to `O=C(O)/C=C/c1ccc(O)c(O)c1` [CAFFEIC ACID], the inhibition result in series [4] (100 uM), in series [6] and in series [7] was “inactive” in each case. In addition, the IC50 was determined as 420 µM in [5]; 24.1 µM in series [10]; 945 µM in series [11]; 16.7 µM in series [1]; 506 µM in series [14]. Moreover, the inhibition was 80% in [8]; 15% in [12]; 15% in series [13]; 15% in series [17]; 93.8% in series [2]. The Ratio IC50 in series [9], in series [15] and in series [16] was above 10 each time. In [3], this compound came in with a pKa of 4.35.

In turn, `O=C(O)CCc1ccc(O)c(O)c1` [DIHYDROCAFFEIC ACID] came in with a pKa in [3] of 4.3. In addition, the concentration for half-maximal inhibition (IC50) in [1] turned out to be 86.8 µM. Also, in [2], the inhibition was 90.5%.

In series [3], `COc1ccc(/C=C/C(=O)O)cc1OC` gave a pKa of 4.55. In series [1], the concentration for half-maximal inhibition (IC50) is 206 µM. Besides, in series [2], the inhibition turned out to be 75.6%.

`COC(=O)/C=C/c1ccc(O)c(O)c1` [METHYLCAFFEATE]: the concentration for half-maximal inhibition (IC50) in series [1] came out at 388 µM. In series [2], the inhibition was 78%.

As to `O=C(O)/C=C/c1ccc2c(c1)OCO2`, the inhibition in series [18] worked out at 79.7%. Further, the half-maximal inhibitory concentration (IC50) in [1] turned out to be 28.8 µM.

In turn, `O=C(O)/C=C/c1cccc(Cl)c1` [3-CHLORO-CINNAMIC ACID] returned a pKa in [3] of 4.8. Further, the IC50 in series [1] came out at 13.7 µM. Also, the inhibition in [2] was 95%.

Regarding `CCOC(=O)/C=C/c1ccc(O)c(O)c1` [ETHYL CAFFEATE], in [1], the IC50 came out at 246 µM. Also, in [2], the inhibition turned out to be 91.8%.

The compound `O=C(O)C(=Cc1ccccc1)C(=O)O` came in with a pKa in series [3] of 3.5. Moreover, the half-inhibitory concentration (IC50) in series [1] is 7940 µM. For the same compound, the inhibition in series [2] was 25%.

The compound `O=C(O)/C=C/c1cccc(C(F)(F)F)c1` showed a pKa in series [3] of 4.6. Also, in [1], the concentration for half-maximal inhibition (IC50) came out at 25.3 µM. In addition, the inhibition in series [2] worked out at 94.6%.

In series [3], `O=C(O)c1cc2ccccc2oc1=O` [COUMARIN-3-CARBOXYLIC ACID] showed a pKa of 3.6. Also, in series [1], the half-inhibitory concentration (IC50) was determined as 282 µM. Besides, the inhibition in [2] was 84%.

Regarding `CCNC(=O)/C=C/c1ccc(O)c(O)c1`, the inhibition result in series [4] (300 uM, in the assay text read “at 300 uM” for “at 100 uM”) was “inactive”. In addition, the IC50 in series [1] was determined as 295 µM. Also, in [2], the inhibition is 81.6%.

As to `COc1ccc2cc(C(=O)O)c(=O)oc2c1`, in [1], the IC50 is 168 µM. Also, the inhibition in series [2] turned out to be 96%.

`O=C(O)c1ccc2ccccc2c1` [BETA-NAPHTOIC ACID]: the pKa in [3] was 4.45. Further, the half-maximal inhibitory concentration (IC50) in series [1] was determined as 61.4 µM. Moreover, the inhibition in series [2] is 96.4%.

Consider `O=C(O)/C=C/c1ccccc1` [CINNAMIC ACID], for which, in series [1], the IC50 amounted to 34.6 µM. Also, the inhibition in series [2] worked out at 97.5%.

For the compound `O=C(O)/C=C/c1ccc(O)cc1` [COUMARIC ACID], the inhibition in series [19] amounted to 91.4%. In addition, in series [1], the concentration for half-maximal inhibition (IC50) is 9.59 µM.

Turning to `NC(=O)/C=C/c1ccc(O)c(O)c1`, the inhibition in series [19] amounted to 51.6%. For the same compound, in [1], the IC50 worked out at 347 µM.
